# Screening data from PubChem.
# Ecoli rRNA inh – reduced GFP signal of wild-type E. coli, primary screen, bacterial rRNA inhibitor project, GFP/RFP fluorescence, OD600, single point; E. coli WT GFP vs humanized-ribosome RFP mutants, 24 h; hits give low values; DMSO median 0, no signal -100; GFP signal change (wild-type ribosome), % (no concentration beside the values); actives 1.6% (n = 350,000);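 active = significant combined selectivity score with lowered wild-type GFP, culture density cut under 30%, mutant RFP and density less affected; inactive = any of these conditions unmet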
# Cneo AK release – Cryptococcus neoformans cell lysis inducers, primary screen, AK release luminescence, single concentration; C. neoformans lysis, adenylate kinase release luminescence, 4 h; normalised: neutral wells 0, clomiphene wells 100; lysis activity, % at 15 µM; actives 0.2% (n = 360,000); AID 651654, 2012;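 active = mean lysis activity across replicates of at least 80%, whatever share of replicates individually reach that level; inactive = mean lysis activity below 80%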
#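 Assay system: Cryptococcus neoformans yeast cells / Dosing: single-point compound dose / Timing: 4 h at 37 °C static, read 1 h later / Measured by: luminescence of released adenylate kinase using an AK detection reagent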
# CaV13 FRET inh – Disruptors of the CACNA1D IQ motif to Ca2+-dependent inactivation inhibitor domain association, primary screening, Förster resonance energy transfer in intact living …; AID 743397; HEK cells, CFP/YFP FRET ICDI-IQ, plate reader, 10 min; percent FRET-ratio fall versus neutral wells; inhibition, % at 12.3 µM; actives 0.098% (n = 340,000);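 active = mean replicate inhibition of at least 30% and at least 1% of replicates passing that level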;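 also: 0% = median of the neutral control wells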
# CFTR F508del cor – F508del CFTR correction, initial screen, CFBE line, single point; actives 0.36% (n = 350,000); activity (quench increase), % at 7.58 µM; CFBE cells, YFP halide quenching; stimulated with forskolin plus potentiator P3; % fluorescence drop versus neutral controls;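 active = mean added fluorescence quench of at least 8% versus neutral control, with both replicates also reaching 8%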;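 also: cells transiently co-express mutant CFTR-F508del with the halide-sensitive YFP; corrector assay measuring rescue of mutant channel to the surface after 24 h compound exposure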
# * = called active by the depositor; · = no result shown. Compounds with a hit are over-represented: about 1.7% of the library has one in this group of screens.
SMILES,Ecoli rRNA inh,Cneo AK release,CaV13 FRET inh,CFTR F508del cor
CCC/C(=C1/c2ccccc2C(=O)N1c1ccccc1)c1ccc2[nH]ccc2c1,-20,-3,-6,0
CCOC(=O)c1nnc(-c2ccccc2)o1,·,3,-4,·
COc1ccc(C2=Nn3c(nnc3-c3ccccc3F)SC2)cc1OC1CCOC1 (stereo not drawn),1,1,-6,11*
COc1cc(NC(=O)CSCc2ccc(Cl)cc2Cl)c(C(=O)O)cc1OC,-20*,-2,0,·
CSc1ccccc1NC(=O)CSc1n[nH]c(C)c1[N+](=O)[O-],-30*,·,-6,-1
O=C(C[C@@H]1CC[C@@H](NC(=O)Cc2ccccn2)[C@H](CO)O1)NCCc1ccccc1,-1,-3,·,3
CSc1ccccc1NC(=O)c1ccccc1N(C)S(C)(=O)=O,·,0,-5,·
COc1cccc(C=C2Cc3ccccc3C2=O)c1,-17*,·,-9,1
C[C@H](CO)N1C[C@H](C)[C@@H](CN(C)C(=O)Nc2cccc3ccccc23)Oc2c(cccc2N(C)C)C1=O,1,83*,·,-4
CC(C)(Cc1ccc(O)cc1)NC(=O)CC(=O)N/N=C/c1ccc(Cl)cc1,-1,4,-29,2
COc1ccc(S(=O)(=O)N(C)C[C@@H]2Oc3ccc(NS(=O)(=O)c4ccc(F)cc4)cc3C(=O)N([C@H](C)CO)C[C@@H]2C)cc1,-2,0,·,-3
Cc1ccc(NC(=O)c2ccc(CSc3ccccn3)cc2)c(O)c1,-36*,·,-13,0
OC1(c2ccccc2F)CCN(Cc2nnnn2Cc2ccc(F)cc2)CC1,-21*,2,-4,2
O=C(Nc1cccc(F)c1)N1CCCCN2[C@@H](CO)[C@H](c3ccc(C#Cc4ccccc4)cc3)[C@@H]2C1,-54,-2,·,8.9*
CO[C@@H]1CN(C)C(=O)c2cc(NC(=O)Nc3ccc(Cl)cc3)ccc2OC[C@@H](C)N(C(=O)Nc2c(C)noc2C)C[C@@H]1C,-1,0,·,3
Fc1ccc(CN2C3CN(CC(F)(F)F)CC2C3c2ccc(Br)cc2)cc1 (stereo not drawn),0,·,·,·
COc1ccc2[nH]cc(CCNC(=O)C3CC(=O)N(c4ccc(Cl)cc4)C3)c2c1 (stereo not drawn),-24*,-1,-8,2
Cc1ccc(C)c(N(CC(=O)NC2CCCC2)C(=O)c2oc(C(C)(C)C)cc2C)c1,-16*,1,-6,3
CCn1c(SCc2ccc(Cl)cc2)nc2nc3c(cc2c1=O)CCCC3,-22*,4,-5,5
CCN(c1ccccc1)S(=O)(=O)c1ccc(Cl)nc1,5,·,-1,-1
C=CC1c2ccccc2/C=C(C(=O)OC)\C(C(=O)OC)=C/N1Cc1ccc(OC)cc1 (stereo not drawn),·,11,·,-1
COc1ccc(S(=O)(=O)Nc2ccc3c(c2)CC(=O)N([C@@H](C)CO)C[C@@H](C)[C@H](CN(C)Cc2ccc(C(=O)O)cc2)O3)cc1,3,·,·,-3
C[C@@H]1CN([C@H](C)CO)C(=O)Cc2cc(NC(=O)Nc3ccccc3)ccc2O[C@@H]1CN(C)C(=O)Nc1ccccc1,2,0,·,-3
COc1ccc(C)cc1NC(=O)c1nn(C)cc1Br,-15*,0,-5,0
Cc1nn(Cc2ccccc2)c(C)c1NC(=O)CSc1nnc(-c2cc(Cl)ccc2O)n1C,-20*,1,-7,0
SMILES,Ecoli rRNA inh,Cneo AK release,CaV13 FRET inh,CFTR F508del cor
Cc1cccc(-c2n[nH]c(=S)n2/N=C/c2ccc(C)s2)c1,·,-1,-1,·
C[C@@H]1CN([C@@H](C)CO)C(=O)c2ccccc2-c2ccccc2CO[C@@H]1CN(C)Cc1ccc(Oc2ccccc2)cc1,0,·,·,·
CCCS(=O)(=O)c1c(S(=O)(=O)CCC)c2c(C)cccn2c1C(=O)N/N=C/c1cc(O)cc(O)c1,-21*,0,-3,2
COc1cccc(CN(C(=O)/C=C/c2ccc(Cl)cc2)C2CCS(=O)(=O)C2)c1 (stereo not drawn),-36*,·,-18,-1
Cc1nc2ccc(S(=O)(=O)Nc3ccc(-c4nc5cccnc5s4)cc3)cc2s1,-1,0,139*,-1
C[C@H](CO)N1C[C@H](C)[C@H](CN(C)Cc2ccc(Cl)c(Cl)c2)Oc2c(NC(=O)Nc3ccccc3)cccc2C1=O,-2,90*,·,2
CC1(C(=O)NCc2cccs2)Cc2c(-c3ccc4c(c3)OCO4)ccnc2O1 (stereo not drawn),-13,-13,-3,9.5*
O=C(Nc1ccccc1F)N1CCCCN2[C@@H](CO)[C@H](c3ccc(-c4cccnc4)cc3)[C@@H]2C1,-19*,0,·,0
CS(=O)(=O)N1CCN(C(=O)c2cc(-c3cccnc3)nc3ccc(Cl)cc23)CC1,7,·,-4,2
S=C(Nc1ccccc1Cl)N(Cc1ccccc1)Cc1cccnc1,-31,·,7,2
Cc1[nH]nc2c1C(c1ccc(Br)cc1)N(Cc1ccccc1)C2=O (stereo not drawn),-25*,·,-3,-4
Cc1cccc(N2CCN(C(=O)N3CCOCC3)CC2)c1C,0,·,8,4
Cc1ccc(C2CC(=O)C=C(NCC(C)C)C2)cc1 (stereo not drawn),5,5,-2,·
COc1ccccc1Cn1c(=S)[nH]c2ccc(Br)cc2c1=O,3,2,-4,0
C[C@H](CO)N1C[C@H](C)[C@H](CN(C)S(=O)(=O)c2ccc(C#N)cc2)Oc2ncc(C#Cc3ccc(C(F)(F)F)cc3)cc2C1=O,-2,·,·,5
Fc1ccc(CNC(=S)NCc2ccc(F)cc2)cc1,-31*,·,1,1
O=C1NC(=O)/C(=C/c2ccccc2Cl)N1,13,-1,-19,0
CCN(CC)S(=O)(=O)c1ccc(/C=C/C(=O)Nc2cccc(F)c2)cc1,-17*,0,-4,2
Cc1nc(SCC(=O)N(C)C2CCCCC2)[nH]c(=O)c1Cc1ccccc1,-26*,-2,·,·
Cc1ccc(C)c(C(=O)COC(=O)c2n[nH]c3ccccc23)c1,-56,·,-9,-2
COc1ccc2c3c(n(C)c2c1)[C@@H](CO)N(C(=O)Nc1ccc(F)cc1)CC31CN(S(=O)(=O)c2cccs2)C1,-5,·,·,5
